Laboratory results as given in PMC11618768 (Scientific Reports, 2024).
≈ marks a conversion by molar mass, not a printed value. Where “and” joins values, the source holds several entries; their conditions need not be identical. Equal entries are not always repeated.

Columns and labels:
MRSA [1] = details: cited from earlier work
MRSA [2] = details: cited from earlier work; remark: listed apart in the source
MRSA-244757 = assay: MIC and MBC, broth dilution; assay type: cell-based, Methicillin-resistant Staphylococcus aureus; details: MRSA-244,757, clinical isolate
Outline: (§1)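 Strains were grown from LB agar colonies in LB (180 rpm, 37 °C, 12 h), then diluted 1:100 and grown 3 h to log phase. The inoculum was adjusted to 1 × 10^6 CFU/mL for 96-well broth dilution, 37 °C, 18 h. MIC was the lowest concentration without visible growth. For MBC, 100.0 µL per well was plated on MHA (37 °C, 16–20 h); MBC was the lowest concentration without colonies.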

MRSA-244268 = assay: MIC and MBC, broth dilution; assay type: cell-based, Methicillin-resistant Staphylococcus aureus; details: MRSA-244,268, clinical isolate
Outline: as §1

MRSA-244410 = assay: MIC and MBC, broth dilution; assay type: cell-based, Methicillin-resistant Staphylococcus aureus; details: MRSA-244,410, clinical isolate
Outline: as §1

MRSA-244862 = assay: MIC and MBC, broth dilution; assay type: cell-based, Methicillin-resistant Staphylococcus aureus; details: MRSA-244,862, clinical isolate
Outline: as §1

MRSA [3] = assay: Mouse skin infection model; assay type: in vivo; details: day 13; 2.0 µg/mL once daily, mice
Outline: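 SPF male and female mice (18.0–22.0 g) had dorsal fur shaved and both sides of the back scalded with a scaldometer. 20.0 µL log-phase MRSA (1.5-3 × 10^6 CFU/mL in sterile saline) went onto each wound, which was then covered with sterile gauze. Test compound or vancomycin (2.0 µg/mL, 20.0 µL) was applied topically once daily, and model mice got solvent. Wounds were photographed daily for 13 days, and H&E sections were taken on day 13 (n = 6).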

MRSA-244358 = assay: MIC and MBC, broth dilution; assay type: cell-based, Methicillin-resistant Staphylococcus aureus; details: MRSA-244,358, clinical isolate
Outline: as §1

MRSA (ATCC 433000) [4] = assay: SYTOX green and PI assay; assay type: cell-based, Methicillin-resistant Staphylococcus aureus; details: 1/2×, 2×MIC, 12 h
Outline: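 Log-phase MRSA grown in LB at 37 °C, 180 rpm, adjusted to 1 × 10^6 CFU/mL. Exposed to test compound at 1/2×, 1× and 2×MIC for 12 h at 37 °C, then stained with SYTO 9 and PI for 30 min in the dark. Washed twice in PBS (pH 7.5, 0.1 M), then imaged by fluorescence microscopy: green marks viable cells, red marks dead cells.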

MRSA-244135 = assay: MIC and MBC, broth dilution; assay type: cell-based, Methicillin-resistant Staphylococcus aureus; details: MRSA-244,135, clinical isolate
Outline: as §1

[5] = test system: rabbit red blood cells (RBCs); assay: In vitro hemolysis assay; assay type: cell-based; details: 1 h, rabbit erythrocytes
Outline: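 Rabbit erythrocytes were exposed 1 h to test compound at 1/2×, 1× and 2× MIC. After centrifugation, supernatants were read spectrophotometrically at 570 nm and photographed. PBS served as negative control, and a positive control was included. n = 3.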

MRSA (ATCC 433000) [6] = assay: Time-kill assay; assay type: cell-based, Methicillin-resistant Staphylococcus aureus; details: 24 h
Outline: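 MRSA grown to log phase in LB (37 °C, 180 rpm) and adjusted to 1 × 10^6 CFU/mL. Incubated in 24-well plates with test compound at 0, 1/2×MIC or MIC for 24 h at 37 °C. Sampled every 2 h, with absorbance read at 570 nm.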

MRSA-244425 = assay: MIC and MBC, broth dilution; assay type: cell-based, Methicillin-resistant Staphylococcus aureus; details: MRSA-244,425, clinical isolate
Outline: as §1

human KB carcinoma cells = details: cited from earlier work
HaCat cells = assay: Cell viability assay using MTT; assay type: cell-based
Outline: (§2)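 Cells were kept in RPMI 1640 with 10% FBS and 1% penicillin-streptomycin at 37 °C, 5% CO2. They were seeded at 1 × 10^5 cells/well and grown 24 h to about 80% confluence. After medium removal, test compound was added at final 0.78125–100.0 µg/mL (twofold series), with a 0.5% DMSO control. Exposure was 24 h or 48 h, then MTT for 4 h, A490. Three repeats; IC50 derived.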

LO2 cells = assay: Cell viability assay using MTT; assay type: cell-based
Outline: as §2

MRSA-244548 = assay: MIC and MBC, broth dilution; assay type: cell-based, Methicillin-resistant Staphylococcus aureus; details: MRSA-244,548, clinical isolate
Outline: as §1

B. subtilis = details: cited from earlier work
P. notatum = details: cited from earlier work
MRSA-244288 = assay: MIC and MBC, broth dilution; assay type: cell-based, Methicillin-resistant Staphylococcus aureus; details: MRSA-244,288, clinical isolate
Outline: as §1

MRSA (ATCC 433000) [7] = assay: Scanning electron microscopy; assay type: cell-based, Methicillin-resistant Staphylococcus aureus; details: 2×MIC, 12 h
Outline: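 Log-phase MRSA exposed to test compound at 2×MIC for 12 h at 37 °C, with untreated cells as blank control. Cells were washed three times in PBS […]. They were fixed in 2.5% glutaraldehyde plus 2% paraformaldehyde for 12 h, air-dried and imaged by scanning electron microscopy.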

MRSA strain (ATCC 43300) = assay: MIC and MBC, broth dilution; assay type: cell-based, Methicillin-resistant Staphylococcus aureus
Outline: as §1

MRSA-244661 = assay: MIC and MBC, broth dilution; assay type: cell-based, Methicillin-resistant Staphylococcus aureus; details: MRSA-244,661, clinical isolate
Outline: as §1

HK-2 cells = assay: Cell viability assay using MTT; assay type: cell-based
Outline: as §2

S. aureus = details: cited from earlier work

For 7,8-dideoxygriseorhodin C, the “Decrease in MIC on simultaneous treatment with oxacillin” value (MRSA [1]) is listed as “approximately tenfold decrease in MIC” and the Combination index (MRSA [1]; with oxacillin) is listed as under 0.5.
For 8-Methoxygriseorhodin C, the “MIC against MRSA” value (MRSA [2]) is listed as 0.78 µg/mL.
For `COC1=CC(=O)c2c(O)c3c(c(O)c2C1=O)O[C@]1(Oc2c(cc4cc(C)oc(=O)c4c2O)[C@@H](O)[C@@H]1O)[C@@H]3O` [Griseorhodin C], the MIC (MRSA-244757) was 1 µg/mL (≈ 1.9 µM), the MIC (MRSA-244268) was 2 µg/mL (≈ 3.8 µM) and the MIC (MRSA-244410) was 1 µg/mL (≈ 1.9 µM). The MIC (MRSA-244862) was 1 µg/mL (≈ 1.9 µM), the “HE staining of skin wound” value (MRSA [3]) was “fewer inflammatory cells, lower thickness, and better structural integrity of hair follicles and other structures compared to the Vancomycin-treated group” and the MIC (MRSA-244358) was 1 µg/mL (≈ 1.9 µM). The “LIVE/DEAD fluorescence (red dead, green viable cells)” value (MRSA (ATCC 433000) [4]) was “exhibits bactericidal effects against MRSA”, the MIC (MRSA-244135) was 2 µg/mL (≈ 3.8 µM) and the Hemolysis rate ([5]; 1/2 MIC) was 0.70%. The Hemolysis rate ([5]; 2×MIC) was 2.13%, the Hemolysis rate ([5]; MIC) was 1.77% and the “Inhibition of MRSA growth in time-kill curve” value (MRSA (ATCC 433000) [6]; 1/2×MIC, vs control group) was “some inhibition of MRSA growth compared to the control group”. The “Bacteriostatic activity in time-kill curve compared with vancomycin” value (MRSA (ATCC 433000) [6]; MIC) was “stronger bacteriostatic activity against MRSA than the clinically positive control drug, vancomycin”, the MIC (MRSA-244425) was 1 µg/mL (≈ 1.9 µM) and the Inhibitory activity (human KB carcinoma cells) was “inhibitory activity”. The “Cell morphology under the microscope” value (HaCat cells; 50 ~ 100 µg/mL) was “the cell morphology remained normal and the arrangement was regular, and no fragmentation or cell death was observed”, the “IC50 (cell viability)” value (HaCat cells; MTT, 48 h) was 59.27 µg/mL (≈ 113 µM) and the “Cell morphology under the microscope” value (LO2 cells; 50 ~ 100 µg/mL) was “the cell morphology remained normal and the arrangement was regular, and no fragmentation or cell death was observed”. For the same compound, the “IC50 (cell viability)” value (LO2 cells; MTT, 48 h) was 156.2 µg/mL (≈ 297 µM), the MIC (MRSA-244548) was 0.5 µg/mL (≈ 0.95 µM) and the Inhibitory activity (B. subtilis) was “inhibitory activity”. The Inhibitory activity (P. notatum) was “inhibitory activity”, the MIC (MRSA-244288) was 1 µg/mL (≈ 1.9 µM) and the “Morphological changes of MRSA by SEM” value (MRSA (ATCC 433000) [7]) was “the cell walls appeared wrinkled, the surfaces showed signs of damage, and cellular integrity was compromised”. For the same compound, the MIC (MRSA strain (ATCC 43300); MRSA ATCC 43,300) was 1.0 µg/mL and 1 µg/mL, the MIC (MRSA-244661) was 1 µg/mL (≈ 1.9 µM) and the “Cell morphology under the microscope” value (HK-2 cells; 50 ~ 100 µg/mL) was “the cell morphology remained normal and the arrangement was regular, and no fragmentation or cell death was observed”. For the same compound, the “IC50 (cell viability)” value (HK-2 cells; MTT, 48 h) was 86.32 µg/mL (≈ 164 µM) and the Inhibitory activity (S. aureus) was “inhibitory activity”.
In the case of `CN[C@H](CC(C)C)C(=O)N[C@H]1C(=O)N[C@@H](CC(N)=O)C(=O)N[C@H]2C(=O)N[C@H]3C(=O)N[C@H](C(=O)N[C@H](C(=O)O)c4cc(O)cc(O)c4-c4cc3ccc4O)[C@H](O)c3ccc(c(Cl)c3)Oc3cc2cc(c3O[C@@H]2O[C@H](CO)[C@@H](O)[C@H](O)[C@H]2O[C@H]2C[C@](C)(N)[C@H](O)[C@H](C)O2)Oc2ccc(cc2Cl)[C@H]1O` [vancomycin, reference compound], the MIC (MRSA strain (ATCC 43300); Staphylococcus aureus, ATCC43|ATCC43300|MRSA) is reported as 1 µg/mL (≈ 0.69 µM).
